Assay results gathered from unrelated publications.
Lines come from different studies, so protocols differ.
Read-out: cell growth or viability

Cc1nc(Nc2ccc3c(c2)/C(=C/c2ccccc2)C(=O)N3Cc2ccccc2)c2ccccc2n1 — IC50 (H22; MTT): 1080 nM
C=CC(=O)NC1CCN(c2ncc3ncnc(Nc4ccc(Oc5ccc6c(c5)ncn6C)c(C)c4)c3n2)CC1 — IC50 (SNU-216): 18.2 nM
Cc1nc(NC(=O)N2CCC[C@H]2C(N)=O)sc1-c1ccnc(C(C)(C)C(F)(F)F)c1 — IC50 (H22; MTT): 25400 nM
O=C(C=Cc1ccccc1)Nc1cc(-c2ccnc(N3CCOCC3)c2)ccn1 — IC50 (HeLa; MTT; 72 h): 402 nM
Cc1nc(Nc2ccc3c(c2)C(C)(C)C(=O)N3)c2ccccc2n1 — IC50 (H22; MTT): > 50000 nM
CN1CCC(NC(=O)c2ccc(-c3cc(-c4ccsc4)c4oc5c(c4c3)CCN(C(=O)/C=C/c3ccc(N)nc3)C5)nn2)C(F)(F)C1 (stereo not drawn) — IC50 (U2OS; CCK-8; 72 h): 1200 nM
COc1cc2ncnc(Nc3ccc4c(c3)/C(=C/c3ccccc3)C(=O)N4C)c2cc1OC — IC50 (H22; MTT): 15100 nM
CC1(C)CCC2(CC1)N[C@@H](C(=O)N[C@@H]1CC[C@@H](C(N)=O)OC1)[C@H](c1ccnc(Cl)c1F)[C@]21C(=O)Nc2cc(Cl)ccc21 — IC50 (U2OS; resazurin; 72 h): > 2000 nM
N[C@H]1CC[C@H](N[C@@H]2C[C@H]2c2ccccc2)CC1 — IC50 (U2OS; resazurin): 346000 nM
Cc1nc(Nc2ccc3c(c2)/C(=C/c2ccccc2C)C(=O)N3)c2ccccc2n1 — IC50 (H22; MTT): 9920 nM
COc1cc2c3c(n(CCCn4ccnc4)c(=O)c2cc1OC)-c1nc2c(cc1C3=O)OCO2 — IC50 (L-363; MTS; 72 h): 232 nM
Nc1ccc(/C=C/C(=O)N2CCc3c(oc4c(-c5ccc(F)cc5)cc(-c5ccc(C(=O)N6CCC(F)(F)CC6)nn5)cc34)C2)cn1 — IC50 (U2OS; CCK-8; 72 h): 640 nM
C=CC(=O)N1CCN(c2nc(=O)n(-c3c(C)ccnc3C(C)C)c3nc(-c4c(O)cccc4F)c(F)cc23)[C@@H](C)C1 — IC50 (NCI-H1792; ATP luminescence): > 1000 nM
CN1CCC(NC(=O)c2ccc(-c3cc(C4CC4)c4oc5c(c4c3)CCN(C(=O)/C=C/c3ccc(N)nc3)C5)nn2)C(F)(F)C1 (stereo not drawn) — IC50 (U2OS; CCK-8; 72 h): 3490 nM
COc1cc2c3c(n(CCCNCCO)c(=O)c2cc1OC)-c1nc2c(cc1C3=O)OCO2 — IC50 (L-363; MTS; 72 h): 154 nM
